Activity calls are given as the source filed them. No cut-off for these calls is given here.
What was measured:
[1] = Inhibition of rat intestinal alpha-glucosidase after 5 mins by spectrophotometry
In short: (§1)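 Enzyme source was the supernatant of sonicated rat intestinal homogenate after centrifugation. Sample (5 mg/mL DMSO stock) in 100 mM phosphate buffer pH 6.8 was preincubated with enzyme for 5 min, then 5 mM p-nitrophenyl-α-D-glucopyranoside added. p-Nitrophenol was read at 405 nm 5 min later, with substrate-free blanks and a DMSO control. Inhibition (%) = (1 − B/A) × 100; IC50 by logarithmic regression.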

[2] = test system: Radical scavenging activity; assay: Antioxidant activity assessed as DPPH radical scavenging activity at 25 ug/mL after 30 mins by spectrophotometry; type: functional
In short: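 Test sample in DMSO (1 mg/mL stock) was mixed with 0.1 M Tris–HCl pH 7.4 and 0.5 mM DPPH in absolute ethanol. The mixture was shaken and kept in the dark 30 min, then absorbance read at 517 nm. Scavenging (%) = (1 − B/A) × 100 against a control without sample.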

Rattus norvegicus [3] = species: Rattus norvegicus; assay: Inhibition of rat intestinal alpha-glucosidase at 100 ug/mL after 5 mins by spectrophotometry; in short: as §1
Rattus norvegicus [4] = assay: Antihyperglycemic activity in overnight fasted starch-induced hyperglycemic Wistar rat assessed as decrease in plasma glucose level at 10 mg/kg, po administered 15 mins before starch challenge measured after 30 to 120 mins by glucose oxidase method; type: functional, organism-based; parameters: dose 10 mg/kg
In short: (§2)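 Wistar rats of either sex (195–215 g), housed at 22 °C with a 12 h light/dark cycle, fasted overnight. Test agent suspended in normal saline and given orally by gastric intubation; controls received saline. Soluble starch (2 g/kg in saline) fed 15 min later. Retro-orbital blood was collected into EDTA for plasma glucose at 0–120 min. Plasma glucose AUC by trapezoid formula.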

Rattus norvegicus [5] = assay: Antihyperglycemic activity in overnight fasted starch-induced hyperglycemic Wistar rat assessed as decrease in plasma glucose level at 100 mg/kg, po administered 15 mins before starch challenge measured after 30 to 120 mins by glucose oxidase method; type: functional, organism-based; parameters: dose 100 mg/kg; in short: as §2
Rattus norvegicus [6] = species: Rattus norvegicus; assay: Mixed noncompetitive inhibition of rat intestinal alpha-glucosidase at 10.6 uM by Lineweaver-Burke plot analysis
In short: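 Conditions follow the rat intestinal α-glucosidase/p-NPG assay, but Vmax kinetics were recorded over 10 min at 30 s intervals after a 10 s lag following substrate addition. Substrate was used at various dilutions, with or without preincubation of inhibitor. Data were analysed on a Lineweaver–Burk plot.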

| SMILES | IC50 [1] [µM] | inhibition (Rattus norvegicus [3]) | inhibition (Rattus norvegicus [6]) | Activity [2] | Activity (Rattus norvegicus [4]) | Activity (Rattus norvegicus [5]) |
| --- | --- | --- | --- | --- | --- | --- |
| C[C@H]1O[C@H](O[C@H]2[C@H](O)[C@@H](O)[C@@H](O[C@H]3[C@H](O)[C@@H](O)C(O)O[C@@H]3CO)O[C@@H]2CO)[C@H](O)[C@@H](O)[C@@H]1N[C@H]1C=C(CO)[C@@H](O)[C@H](O)[C@H]1O (some centres undefined) |  |  |  |  | Active |  |
| Cc1c(Cl)c(=O)oc2cc(O)ccc12 | 128 | 77.8% |  | 20.8% |  |  |
| CC(=O)c1cc2cc(-c3ccc(N4CCOCC4)cc3)ccc2oc1=O | 49 | 85.1% |  | 20.5% |  |  |
| O=C(c1ccccc1)c1cc2ccccc2oc1=O |  | 44.4% |  | 30.8% |  |  |
| COc1ccc(-c2ccc3oc(=O)c(C#N)c(C)c3c2)cn1 | 44.5 | 93.1% |  | 35% |  |  |
| CCOC(=O)c1cc2ccc(O)cc2oc1=O | 91 | 77.6% |  | inactive |  |  |
| CC(=O)c1cc2cc(-c3ccc(Cl)cc3)ccc2oc1=O | 96.4 | 76.9% |  | 12.5% |  |  |
| CCOC(=O)c1cc2ccccc2oc1=O |  | 47% |  | 1.82% |  |  |
| CC(=O)c1cc2cc(-c3ccc(F)cc3)ccc2oc1=O | 53.1 | 74.3% |  | 15.6% |  |  |
| O=C(c1ccccc1)c1cc2cc(-c3ccccc3)ccc2oc1=O | 52.2 | 70% |  | 2.45% |  |  |
| Cc1c(O)ccc2c(CCl)cc(=O)oc12 | 68.7 | 72.7% |  | 28.5% |  |  |
| CC(=O)c1cc2cc(-c3ccc(C)cc3)ccc2oc1=O | 52.6 | 86.5% |  | inactive |  |  |
| CCOC(=O)c1cc2cc(-c3ccccc3)ccc2oc1=O | 186 | 77.1% |  | 4.8% |  |  |
| CC(=O)c1cc2cc(-c3cccnc3)ccc2oc1=O | 58.1 | 96.4% |  | 3.72% |  |  |
| CCOC(=O)c1cc2cc(-c3ccc(F)cc3)ccc2oc1=O | 37.6 | 66.7% |  | inactive |  |  |

More lines, main results first:

| IC50 [1] [µM] | inhibition (Rattus norvegicus [3]) | inhibition (Rattus norvegicus [6]) | SMILES | Activity [2] | Activity (Rattus norvegicus [4]) | Activity (Rattus norvegicus [5]) |
| --- | --- | --- | --- | --- | --- | --- |
| 52.9 | 95.5% |  | Cc1c(C#N)c(=O)oc2ccc(-c3ccccc3)cc12 | 10.4% |  |  |
|  | 53.7% |  | O=C(c1ccccc1)c1cc2ccc(O)cc2oc1=O | inactive |  |  |
|  | 31.9% |  | CC(=O)c1cc2cc(Br)ccc2oc1=O | 1.52% |  |  |
|  | inactive |  | CC(=O)c1cc2cc(-c3ccccc3)ccc2oc1=O | 19.6% |  |  |
|  | 18.1% |  | O=C(c1ccccc1)c1cc2cc(Br)ccc2oc1=O | 2.22% |  |  |
|  | 53.2% |  | CC(=O)c1cc2ccccc2oc1=O | 0.83% |  |  |
| 28.2 | 86% | Active | COc1ccc(-c2ccc3oc(=O)c(C(C)=O)cc3c2)cn1 | inactive |  | Active |
| 243 | 78.3% |  | O=c1cc(CCl)c2ccc(O)cc2o1 | 1.32% |  |  |
| 40.5 | 80.4% |  | CCOC(=O)c1cc2cc(-c3cncnc3)ccc2oc1=O | inactive |  |  |
| 105 | 76.9% |  | CCOC(=O)c1cc2cc(-c3ccc(OC)nc3)ccc2oc1=O | inactive |  |  |
| 112 | 65.9% |  | CCOC(=O)c1cc2cc(-c3ccc(C)cc3)ccc2oc1=O | inactive |  |  |
| 37.2 | 83.5% |  | CC(=O)c1cc2cc(-c3cncnc3)ccc2oc1=O | inactive |  |  |
